SMILES strings stand for the structures. Converted amounts (≈) assume the structure as drawn.

Assay type in all cases: functional
The subject of assay [1] is Pseudomonas aeruginosa. The experiment in a line: In vitro minimum inhibitory concentration against Pseudomonas aeruginosa PAO-1. The essentials:
(§1)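 Broth microdilution following CLSI M100-S12. Stocks were 10 mg/mL in water, diluted in Mueller–Hinton broth to a top level of 128, then serially 2-fold in plates. Bacteria in cation-adjusted Mueller–Hinton broth were mixed 1:1 with drug and incubated 16–20 h at 35 °C. MIC was the lowest concentration with no visible growth. Run in duplicate with no-antibiotic and no-inoculum (sterility) controls.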

Assay [2] deals with Staphylococcus aureus. The experiment in a line: In vitro minimum inhibitory concentration against Staphylococcus aureus MRSA 3359. Put shortly: as §1
The subject of assay [3] is Pseudomonas aeruginosa. The experiment in a line: In vitro minimum inhibitory concentration against Pseudomonas aeruginosa ATCC 27853. Put shortly: as §1
The test system of assay [4] is Staphylococcus aureus. Briefly: In vitro minimum inhibitory concentration against Staphylococcus aureus ATCC 29213. The essentials:
as §1

Assay [5] concerns Enterococcus faecalis. The experiment in a line: In vitro minimum inhibitory concentration against Enterococcus faecalis 29212. The essentials:
as §1

In assay [6] the test system is Escherichia coli. The experiment in a line: In vitro minimum inhibitory concentration against Escherichia coli ATCC 25922. Put shortly: as §1
In assay [7] the test system is Pseudomonas aeruginosa. Briefly: In vitro minimum inhibitory concentration against Pseudomonas aeruginosa PAO-1 Minimum inhibitory concentration against Pseudomonas aeruginosa PAO-1. Put shortly:
as §1

For the molecule `NC[C@H]1O[C@H](O[C@H]2[C@H](OC[C@H](O)CN3CCCN(C[C@@H](O)CO[C@@H]4[C@@H](O)[C@H](N)C[C@H](N)[C@H]4O[C@H]4O[C@H](CN)[C@@H](O)[C@H](O)[C@H]4N)CC3)[C@@H](O)[C@H](N)C[C@@H]2N)[C@H](N)[C@@H](O)[C@@H]1O`, the MIC in assay [1] is 50 µg/mL (≈ 58.3 µM); in assay [2], over 50 µg/mL; in assay [3], 12.5 µg/mL (≈ 14.6 µM); in assay [4], 12.5 µg/mL (≈ 14.6 µM); in assay [5], over 50 µg/mL; in assay [6], 50 µg/mL (≈ 58.3 µM).
For `NC[C@@H]1C[C@H](O)[C@@H](N)[C@H](O[C@H]2[C@H](O)[C@@H](OC[C@@H](O)CNCCCCNC[C@@H](O)CO[C@@H]3[C@@H](O)[C@H](O[C@H]4O[C@H](CN)[C@@H](O)C[C@H]4N)[C@@H](N)C[C@H]3N)[C@H](N)C[C@@H]2N)O1`, the MIC in assay [2] is 16 µg/mL (≈ 19.7 µM); in assay [3], 2 µg/mL (≈ 2.46 µM); in assay [4] it was 0.5 µg/mL (≈ 0.615 µM); in assay [5], 32 µg/mL (≈ 39.4 µM); in assay [6] it was 4 µg/mL (≈ 4.92 µM); in assay [7], 2 µg/mL (≈ 2.46 µM).
In the case of `NC[C@H]1O[C@H](O[C@H]2[C@H](OC[C@H](O)CN3CC4CC3CN4C[C@@H](O)CO[C@@H]3[C@@H](O)[C@H](N)C[C@H](N)[C@H]3O[C@H]3O[C@H](CN)[C@@H](O)[C@H](O)[C@H]3N)[C@@H](O)[C@H](N)C[C@@H]2N)[C@H](N)[C@@H](O)[C@@H]1O`, the MIC was 50 µg/mL (≈ 58.5 µM) in assay [1]; over 50 µg/mL in assay [2]; 12.5 µg/mL (≈ 14.6 µM) in assay [3]; 12.5 µg/mL (≈ 14.6 µM) in assay [4]; over 50 µg/mL in assay [5]; over 50 µg/mL in assay [6].
Regarding `NC[C@H]1O[C@H](O[C@H]2[C@H](OC[C@@H](O)CNCCCCNC[C@@H](O)CO[C@@H]3[C@@H](O)[C@H](N)C[C@H](N)[C@H]3O[C@H]3O[C@H](CN)[C@@H](O)C[C@H]3N)[C@@H](O)[C@H](N)C[C@@H]2N)[C@H](N)[C@@H](O)[C@@H]1O`, the MIC in assay [2] was 16 µg/mL (≈ 19.3 µM); in assay [3], 4 µg/mL (≈ 4.83 µM); in assay [4] it was 2 µg/mL (≈ 2.41 µM); in assay [5] it was 32 µg/mL (≈ 38.6 µM); in assay [6], 16 µg/mL (≈ 19.3 µM); in assay [7] it was 4 µg/mL (≈ 4.83 µM).
With `CN(CCOCCOCCN(C)C[C@@H](O)CO[C@@H]1[C@@H](O)[C@H](N)C[C@H](N)[C@H]1O[C@H]1O[C@H](CN)[C@@H](O)[C@H](O)[C@H]1N)C[C@@H](O)CO[C@@H]1[C@@H](O)[C@H](N)C[C@H](N)[C@H]1O[C@H]1O[C@H](CN)[C@@H](O)[C@H](O)[C@H]1N`, the MIC in assay [2], in assay [3], in assay [4], in assay [5], in assay [6] and in assay [7] was over 50 µg/mL each time.
For the molecule `CCN(CCCN(CC)C[C@@H](O)CO[C@@H]1[C@@H](O)[C@H](N)C[C@H](N)[C@H]1O[C@H]1O[C@H](CN)[C@@H](O)[C@H](O)[C@H]1N)C[C@@H](O)CO[C@@H]1[C@@H](O)[C@H](N)C[C@H](N)[C@H]1O[C@H]1O[C@H](CN)[C@@H](O)[C@H](O)[C@H]1N`, the MIC in assay [1] is 6.3 µg/mL (≈ 7.1 µM); in assay [2], 50 µg/mL (≈ 56.4 µM); in assay [3], 6.3 µg/mL (≈ 7.1 µM); in assay [4], 3.1 µg/mL (≈ 3.49 µM); in assay [5] it was over 50 µg/mL; in assay [6] it was 12.5 µg/mL (≈ 14.1 µM).
Turning to `NC[C@H]1O[C@H](O[C@H]2[C@H](OC[C@H](O)CN[C@H]3CC[C@H](NC[C@@H](O)CO[C@@H]4[C@@H](O)[C@H](N)C[C@H](N)[C@H]4O[C@H]4O[C@H](CN)[C@@H](O)[C@H](O)[C@H]4N)CC3)[C@@H](O)[C@H](N)C[C@@H]2N)[C@H](N)[C@@H](O)[C@@H]1O`, the MIC is 50 µg/mL (≈ 57.4 µM) in assay [2]; 1.6 µg/mL (≈ 1.84 µM) in assay [3]; 50 µg/mL (≈ 57.4 µM) in assay [4]; over 50 µg/mL in assay [5]; 25 µg/mL (≈ 28.7 µM) in assay [6].
Take `NC[C@H]1O[C@H](O[C@H]2[C@H](OC[C@H](O)CN3CCN(C[C@@H](O)CO[C@@H]4[C@@H](O)[C@H](N)C[C@H](N)[C@H]4O[C@H]4O[C@H](CN)[C@@H](O)[C@H](O)[C@H]4N)CC3)[C@@H](O)[C@H](N)C[C@@H]2N)[C@H](N)[C@@H](O)[C@@H]1O`: the MIC in assay [1] was 25 µg/mL (≈ 29.7 µM); in assay [2] it was over 50 µg/mL; in assay [3], 25 µg/mL (≈ 29.7 µM); in assay [4], 12.5 µg/mL (≈ 14.8 µM); in assay [5], over 50 µg/mL; in assay [6], 25 µg/mL (≈ 29.7 µM).
`NC[C@H]1O[C@H](O[C@H]2[C@H](OC[C@H](O)CNCCCNCCNC[C@@H](O)CO[C@@H]3[C@@H](O)[C@H](N)C[C@H](N)[C@H]3O[C@H]3O[C@H](CN)[C@@H](O)[C@H](O)[C@H]3N)[C@@H](O)[C@H](N)C[C@@H]2N)[C@H](N)[C@@H](O)[C@@H]1O`: the MIC in assay [2], in assay [3], in assay [4], in assay [5], in assay [6] and in assay [7] was over 50 µg/mL in each case.
Take `CN(CCCCCCN(C)C[C@@H](O)CO[C@@H]1[C@@H](O)[C@H](N)C[C@H](N)[C@H]1O[C@H]1O[C@H](CN)[C@@H](O)[C@H](O)[C@H]1N)C[C@@H](O)CO[C@@H]1[C@@H](O)[C@H](N)C[C@H](N)[C@H]1O[C@H]1O[C@H](CN)[C@@H](O)[C@H](O)[C@H]1N`: the MIC is over 50 µg/mL in assay [2]; 12.5 µg/mL (≈ 13.9 µM) in assay [3]; 6.3 µg/mL (≈ 6.99 µM) in assay [4]; over 50 µg/mL in assay [5]; 25 µg/mL (≈ 27.7 µM) in assay [6]; 50 µg/mL (≈ 55.5 µM) in assay [7].
In the case of `CN(CCCCN(C)C[C@@H](O)CO[C@@H]1[C@@H](O)[C@H](N)C[C@H](N)[C@H]1O[C@H]1O[C@H](CN)[C@@H](O)C[C@H]1N)C[C@H](O)CO[C@@H]1[C@@H](O)[C@H](N)C[C@H](N)[C@H]1O[C@H]1O[C@H](CN)[C@@H](O)[C@H](O)[C@H]1N`, the MIC was 32 µg/mL (≈ 37.3 µM) in assay [2]; 16 µg/mL (≈ 18.7 µM) in assay [3]; 2 µg/mL (≈ 2.33 µM) in assay [4]; over 50 µg/mL in assay [5]; 16 µg/mL (≈ 18.7 µM) in assay [6]; 16 µg/mL (≈ 18.7 µM) in assay [7].
For `CN(CCCCN(C)C[C@@H](O)CO[C@@H]1[C@@H](O)[C@H](O[C@H]2O[C@H](CN)[C@@H](O)C[C@H]2N)[C@@H](N)C[C@H]1N)C[C@H](O)CO[C@@H]1[C@@H](O)[C@H](O[C@@H]2O[C@H](CN)C[C@H](O)[C@H]2N)[C@@H](N)C[C@H]1N`, the MIC in assay [2] came out at 20.9 µg/mL (≈ 24.8 µM); in assay [3] it was 10.4 µg/mL (≈ 12.4 µM); in assay [4], 0.6 µg/mL (≈ 0.713 µM); in assay [5] it was 20.9 µg/mL (≈ 24.8 µM); in assay [6] it was 5.2 µg/mL (≈ 6.18 µM); in assay [7], 2.6 µg/mL (≈ 3.09 µM).
Turning to `NC[C@@H]1C[C@H](O)[C@@H](N)[C@H](O[C@H]2[C@H](O)[C@@H](OC[C@@H](O)CN[C@H]3CC[C@H](NC[C@@H](O)CO[C@@H]4[C@@H](O)[C@H](O[C@H]5O[C@H](CN)[C@@H](O)C[C@H]5N)[C@@H](N)C[C@H]4N)CC3)[C@H](N)C[C@@H]2N)O1`, the MIC in assay [2] was found to be 16 µg/mL (≈ 19.1 µM); in assay [3], 2 µg/mL (≈ 2.38 µM); in assay [4], 0.5 µg/mL (≈ 0.596 µM); in assay [5] it was 32 µg/mL (≈ 38.1 µM); in assay [6], 4 µg/mL (≈ 4.77 µM); in assay [7], 2 µg/mL (≈ 2.38 µM).
Consider `NC[C@@H]1C[C@H](O)[C@@H](N)[C@H](O[C@H]2[C@H](O)[C@@H](OC[C@@H](O)CNCCCNC[C@@H](O)CO[C@@H]3[C@@H](O)[C@H](O[C@H]4O[C@H](CN)[C@@H](O)C[C@H]4N)[C@@H](N)C[C@H]3N)[C@H](N)C[C@@H]2N)O1`, for which the MIC is 10.4 µg/mL (≈ 13 µM) in assay [2]; 2.6 µg/mL (≈ 3.25 µM) in assay [3]; 1.3 µg/mL (≈ 1.63 µM) in assay [4]; over 20.9 µg/mL in assay [5]; 20.9 µg/mL (≈ 26.2 µM) in assay [6]; 1.3 µg/mL (≈ 1.63 µM) in assay [7].

The MIC is the lowest concentration found to suppress growth. Higher therefore signals weaker potency.
